Screening results deposited in PubChem by several laboratories.
STAT1 activator: increases IFN-gamma driven STAT1 reporter signal. hit rate 2.6% among 200,000. activation (% of control), % at 5.5 µM. NIH 3T3 STAT1-luciferase reporter, luminescence; 100% = IFN-gamma alone, no compound. AID 932;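 active means activation above the screen-wide mean activation plus 3 SD, cut at about 130% in these data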;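 further: raw ratio to IFN-gamma control signal so 100% means no change and 0% no light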
Mdm2 ligase inh: inhibitors of human Mdm2 E3 ubiquitin ligase. Q00987. cell-based MDM2 ubiquitination luciferase reporter, 2 h; 0 = plate control, 100 = twice control, blank-subtracted. signal enhancement, % at 5 µM. hit rate 0.11% among 210,000. AID 1230;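 active means signal enhancement of 30% or more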;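 further: luminescence tracks abundance of the self-degrading MDM2-luciferase fusion protein; higher signal means inhibition of MDM2 E3 ligase activity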
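Assay system: stable mammalian line carrying autodegrading MDM2–luciferase fusion reporter; Input: 2000 cells in each well; Compound dosing: single-point 5 µM; Schedule: 2 h compound exposure at 37 °C; Signal: SteadyLite luciferase luminescence after 15 min room-temperature reagent incubation; Evaluation: % luminescence enhancement versus blank-corrected plate control mean; Benchmarks: plate controls and plate blanks.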
APP 5'UTR act: activates APP 5'UTR luciferase reporter. SH-SY5Y APP 5'UTR luciferase reporter, luminescence; zero percent = DMSO vehicle wells. activation, % at 2 µM. hit rate 1% among 190,000. AID 1276;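 active means activation above a set limit, based on mean plus 3 SD of controls, cut at about 140% in these data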
NF-kB neuron act: raises NF-kB expression in human neuronal cells | NF-kB reporter expression; stronger effect = higher value | fold change at 12.5 µM | hit rate 1.6% among 190,000 | AID 1239; in the data active means fold change above about 3.3
Wee1 stabilizer: inhibitors of human Wee1 degradation; HeLa Luc-Wee1K328M stability, luciferase luminescence; 100% = proteasome inhibitor MG132 effect; reporter increase, % at 5 µM; hit rate 1.2% among 220,000; AID 1321;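 active means activation above the mean of all tested compounds plus 3 SD, set per screening run, cut at about 8.8% in these data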;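 further: cells exposed to compound for 20 h before luminescence read; 0% = DMSO alone and 100% = MG132 at 30 µM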
p97 ATPase inh: human p97 ATPase inhibition. AID 1481. hit rate 0.42% among 220,000. recombinant p97 ATPase, Kinase-Glo ATP luminescence, 3 h. inhibition, % at 8 µM. P55072; in the data active means inhibition above about 15%;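 further: 0% = DMSO vehicle and 100% = wells lacking enzyme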
Target sequence (P55072 whole entry, looked up): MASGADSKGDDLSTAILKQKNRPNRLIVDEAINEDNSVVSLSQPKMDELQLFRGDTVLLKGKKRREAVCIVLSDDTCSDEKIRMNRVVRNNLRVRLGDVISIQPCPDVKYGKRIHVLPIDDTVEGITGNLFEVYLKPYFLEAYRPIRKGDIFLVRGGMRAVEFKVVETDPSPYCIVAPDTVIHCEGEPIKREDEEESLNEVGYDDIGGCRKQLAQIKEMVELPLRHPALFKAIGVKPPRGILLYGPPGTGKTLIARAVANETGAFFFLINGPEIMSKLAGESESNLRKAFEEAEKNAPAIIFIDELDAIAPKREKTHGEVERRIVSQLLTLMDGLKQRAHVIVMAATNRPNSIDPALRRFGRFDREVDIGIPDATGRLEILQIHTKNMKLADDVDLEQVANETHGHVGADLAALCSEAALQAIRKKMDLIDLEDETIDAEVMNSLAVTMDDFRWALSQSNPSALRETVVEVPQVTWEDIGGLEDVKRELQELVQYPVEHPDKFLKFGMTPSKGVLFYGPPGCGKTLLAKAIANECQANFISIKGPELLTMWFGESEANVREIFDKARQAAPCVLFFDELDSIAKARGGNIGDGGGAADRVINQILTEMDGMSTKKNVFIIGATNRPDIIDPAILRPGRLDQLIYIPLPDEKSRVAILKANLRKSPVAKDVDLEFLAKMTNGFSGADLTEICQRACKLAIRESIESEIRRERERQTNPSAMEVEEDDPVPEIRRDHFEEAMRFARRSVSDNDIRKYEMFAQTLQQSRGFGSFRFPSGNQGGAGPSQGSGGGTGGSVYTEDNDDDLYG
Starred values were filed as active, the others as inactive; x = no result given. Only some compounds are listed: those with a hit (about 4.6% of all), similar ones and a draw of the others.

SMILES	STAT1 activator	Mdm2 ligase inh	APP 5'UTR act	NF-kB neuron act	Wee1 stabilizer	p97 ATPase inh
Fc1ccc(-n2cc(-c3ccccc3)c3c(NN4CCOCC4)ncnc32)cc1	106.9	-1.7	-0.6	0.59	-2.5	13.2
CCOC(=O)C1CCN(CC(=O)c2c(C)[nH]c3ccccc23)CC1	93.9	-17.4	23.4	0.86	1.1	0.4
Cc1ccc(C)c(OCC(=O)O/N=C(\N)c2ccccn2)c1	134.8*	-6.0	111.9	6.17*	0.1	0.2
Cn1c(CNC(=O)c2ccco2)nnc1SCC(=O)Nc1cccc(Br)c1	100.4	-8.7	4.4	1.15	1.1	5.0
Nc1c(N=Nc2ccccc2F)c(=O)[nH]n1-c1ccccc1	134.5*	-19.9	61.1	3.08	1.5	-5.2
O=C(Nc1nccs1)c1ccc(-c2ccc(Cl)cc2Cl)o1	145.6*	-19.4	126.1	2.34	0.6	0.5
O=C(/C=C/c1ccccc1)NC1CCCc2ccccc21 (stereo not drawn)	100.8	-24.6	25.4	1.44	1.4	-1.2
Cn1ccsc1=NC(=O)c1ccccc1F	110.4	-3.7	5.0	1.83	1.2	3.8
Cc1ccc(-c2cccc(CN3CCN(C4CCN(C(C)C)CC4)C(CCO)C3)c2)o1 (stereo not drawn)	98.0	-1.6	0.3	0.8	-1.5	0.6
CC(=O)c1ccc(-n2c(SCC(=O)c3c[nH]c4ccccc34)nc3ccccc3c2=O)cc1	85.8	-2.7	-6.7	1.15	1.0	-0.6
Cc1nc2sc(C(c3cccs3)N3CCN(c4cccc(Cl)c4)CC3)c(O)n2n1 (stereo not drawn)	89.0	-0.6	11.7	0.82	11.3*	-1.4
O=C(NC1=NCCS1)c1ccncc1	95.3	-17.5	9.2	1.18	3.2	1.3
COc1cccc(-c2nc3ccccc3c(=O)o2)c1	95.6	-14.1	-4.2	1.68	-0.9	3.1
COc1ccc(Nc2nc(C(=O)N3CCc4cc(OC)c(OC)cc4C3)cs2)cc1	x	x	x	x	4.2	-2.4
CC(C)CN(C)C(=O)CCc1nnc(Cc2cccc(C(F)(F)F)c2)o1	133.2*	-7.2	66.0	2.1	-1.3	0.0
COc1ccccc1C(=O)O/N=C(\N)c1ccccn1	x	-21.0	x	x	9.1*	0.3
CCc1ccc(C2=NN(C(=O)OC)C(O)(C(F)(F)F)C2)cc1 (stereo not drawn)	66.0	-43.6	136.2*	3.18	2.1	-5.3
Cn1cnc2cc(NC(=O)c3ccc(Cl)cc3)ccc21	140.4*	-21.0	89.0	5.04*	4.6	-6.7
COc1ccc(CCn2c(=O)c3cccnc3n(Cc3cccc([N+](=O)[O-])c3)c2=O)cc1OC	96.9	-5.1	12.1	0.61	-0.7	-2.7
Cc1ccn(CC(C)C(=O)O)n1 (stereo not drawn)	104.4	-1.7	27.5	1.01	9.6*	3.5
CCN(CC)c1ccc(NC(=S)NC(=O)c2ccco2)cc1	142.2*	2.3	96.8	1.63	-3.0	0.5
Cc1cc(C)nc(N2CCCC(CCC(=O)NCc3ccc(F)c(F)c3)C2)n1 (stereo not drawn)	99.8	-1.9	-0.4	0.91	3.3	-4.2
CC(=O)NNc1ncnc2c1cnn2-c1ccc(C)c(C)c1	123.3	-21.1	2.5	1.04	-1.0	7.6
CCc1ccc2nc(N3C(=O)C(O)=C(C(=O)c4ccco4)C3c3cccs3)sc2c1 (stereo not drawn)	113.2	-23.2	158.4*	2.59	2.6	-2.1
CSc1ncccc1C(=O)Nc1ccc(S(=O)(=O)NC2=NCCCCC2)cc1	97.7	-10.2	-7.2	1.48	1.8	-2.3
SMILES	STAT1 activator	Mdm2 ligase inh	APP 5'UTR act	NF-kB neuron act	Wee1 stabilizer	p97 ATPase inh
CCOC(=O)COc1ccc2c3c(c(=O)oc2c1C)CCC3	91.9	-13.0	5.5	4.78*	-0.7	-4.8
CC1CN(c2nn3c(=O)c4ccccc4nc3c3ccccc23)CC(C)O1 (stereo not drawn)	100.3	-14.3	8.4	1.19	1.9	-0.7
Cc1ccc(NC(=O)C(=O)N2CCCC2)cc1Cl	147.5*	-12.9	89.0	2.97	1.6	4.8
Cc1noc(C)c1-c1nc(CS(=O)(=O)c2ccc(F)cc2)no1	x	-17.1	x	x	-2.0	-0.1
COc1ccc(S(=O)(=O)NN(C)c2ncc(C(F)(F)F)cc2Cl)cc1	98.1	35.9*	-4.1	1.32	-3.7	1.8
COC(=O)c1c(-c2ccccc2)csc1NC1=NS(=O)(=O)c2ccccc21	135.5*	10.6	134.7	1.17	2.4	14.0
CC1=NN(c2nc(-c3ccc(C)cc3)cs2)C(=O)C1N=Nc1ccc(C(N)=O)cc1 (stereo not drawn)	95.3	-14.8	-33.3	0.81	9.9*	5.7
CCOC(=O)c1ccc(Nc2ccc([N+](=O)[O-])cn2)cc1	111.6	2.6	58.7	0.96	-0.1	5.2
CCN=c1scc(C)n1/N=C/c1ccsc1	150.1*	-0.4	97.4	3.65*	-0.8	-8.1
CC(=O)OCCCNc1cc(Sc2nc3ccccc3s2)c2nonc2c1[N+](=O)[O-]	131.6*	-22.5	1.5	1.09	0.2	6.0
CCn1nnnc1SCC(=O)Nc1nc2ccc(OC)cc2s1	118.2	-5.6	7.4	1.6	2.5	0.0
Cc1c(/C=N\NC(=O)c2cccc(F)c2)cnn1C	114.0	-86.5	-10.3	1.13	-3.1	-6.4
CC1(C)CC(=O)C(C=Nc2ccc3c(c2)OCO3)=C(O)C1	131.8*	-16.0	19.6	1.61	-1.6	-1.3
CC1(C)CC(=O)C(C=NCc2ccc3c(c2)OCO3)=C(O)C1	99.1	-8.4	-5.5	1.43	-0.2	3.9
O=C(NCc1ccccc1)c1cc(-c2ccco2)on1	107.0	-2.5	11.7	1.73	3.3	2.5
CN(c1ccccc1)S(=O)(=O)c1ccc(Cl)c(C(=O)NC2=NCCS2)c1	98.8	-5.2	2.9	1.15	-3.7	1.3
O=C(NCc1ccccc1)c1cnc2n(c1=O)CCS2	102.3	-18.8	7.0	1.03	-1.2	4.5
CC(=O)c1cccc(NC(=O)Cn2nc(-c3ccccc3Cl)ccc2=O)c1	94.0	-15.0	-10.5	0.71	10.6*	-3.9
CCN1CCN(C(=O)c2ccc(-c3nc4ccccc4s3)s2)CC1	129.6*	-23.3	131.3	4.18*	0.4	-7.5
COc1ccccc1C(=O)Nc1ccccn1	132.5*	-11.6	50.9	2.71	-1.9	-0.7
NC(N)=N/N=C/c1ccc(OCc2ccccc2)cc1	86.8	-10.7	52.2	1.74	-0.8	10.8
CC(C)C(=O)N1CCN(c2ccc(NC(=O)c3ccc(Br)o3)cc2)CC1	97.2	-22.4	16.8	1.02	3.2	0.7
COc1cccc(Nc2nc(-c3cccc(N4C(=O)c5ccccc5C4=O)c3)cs2)c1	99.5	4.7	18.8	1.59	-3.5	-2.0
